Screening data: PubChem, several laboratories
Most compounds without a hit are left out; they make up all but 2.5% or so of the library.
UHRF1 binding: UHRF1 methylated DNA binding inhibitors, primary screen, counter-screen for MBD2 inhibitor project, biochemical, TR-FRET, human UHRF1, single concentration; 0.75% of 370,000 active; inhibition, % at 4.4 µM; UHRF1 binding to methylated oligo; in the data active = inhibition above about 21%;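 also: UHRF1 SRA domain binding a hemimethylated CpG hairpin DNA probe; 0% = median of test compound wells and 100% = reference inhibitor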
Arrestin-AP2 inh: inhibitors of beta-arrestin/AP2 binding, primary screen, biochemical, GPCR trafficking, flow cytometry; beta-arrestin 1 C-terminal peptide binding to AP2 beta2-adaptin appendage (human); FITC-arrestin peptide / GST-AP2 beads; AP2 beta2 appendage carries R879A mutation; inhibition, % at 10 µM; 0.31% of 340,000 active;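 active = inhibition above a set limit, near 3 SD of compounds lacking own fluorescence, cut at about 54% in these data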;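 also: plate controls were DMSO wells for no effect and 5 µM unlabelled arrestin peptide for full effect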
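Assay system: GST-AP2 R879A bound to glutathione beads, E. coli-expressed; Medium: PBS with 0.05% Tween 20 and 0.1% BSA; Also added: fluorescein-tagged arrestin peptide at 50 nM final; Timing: 12 min plus 1 h, RT; Measured by: flow cytometry, FL1 (488/535 nm); Evaluation: percent drop in bead-associated FITC signal.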
B2AR ag: beta2AR agonists driving receptor internalization, primary screen, cell-based, FAP fluorogen, flow cytometry. Am2.2-beta2AR cells. response, % (no concentration beside the values). 0.43% of 340,000 active. AID 504454, 2011;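 active = response above a set limit, near 3 SD of response in nonfluorescent compounds, cut at about 42% in these data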
ABHD5-PLIN5 inh: ABHD5-PLIN5 interaction inhibitors, primary screen, cell lysate, split luciferase complementation, luminescence; inhibition, % at 4 µM; 0.78% of 360,000 active; Perilipin-5 (Homo sapiens) + 1-acylglycerol-3-phosphate O-acyltransferase ABHD5 (Homo …; AID 602281, 2012; Split G. princeps luciferase complementation, 4 h;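 active = inhibition above the mean inhibition across every tested compound plus 3 SD, cut at about 22% in these data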;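 also: 0% = DMSO only wells and the 100% control is not disclosed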
MBD2 DNA inh: inhibitors of MBD2 binding to methylated DNA, primary screen, biochemical, TR-FRET, DNA-binding domain, human | inhibition, % at 4.4 µM | AID 686964, 2013 | 0.31% of 370,000 active | MBD2 binding to methylated oligonucleotide | Methyl-CpG-binding domain protein 2 (Homo sapiens), Q9UBB5; in the data active = inhibition above about 13%
Target sequence (Q9UBB5 whole entry, looked up, the tested form may be a part): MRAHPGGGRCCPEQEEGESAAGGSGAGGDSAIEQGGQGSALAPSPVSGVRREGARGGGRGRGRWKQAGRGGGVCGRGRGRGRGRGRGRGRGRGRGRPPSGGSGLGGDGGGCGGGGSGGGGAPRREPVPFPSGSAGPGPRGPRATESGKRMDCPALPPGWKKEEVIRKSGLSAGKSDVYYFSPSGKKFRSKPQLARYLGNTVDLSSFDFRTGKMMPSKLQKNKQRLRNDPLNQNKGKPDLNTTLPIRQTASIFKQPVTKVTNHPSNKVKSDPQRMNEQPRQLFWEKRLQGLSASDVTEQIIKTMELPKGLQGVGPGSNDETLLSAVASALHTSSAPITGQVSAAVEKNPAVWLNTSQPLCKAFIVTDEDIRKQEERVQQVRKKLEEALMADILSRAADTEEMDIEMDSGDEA
Rin1 Abl inh: inhibitors of Rin1-Abl protein binding, primary screen, biochemical, TR-FRET | Tyrosine-protein kinase ABL1 (Homo sapiens) + Ras and Rab interactor 1 (Homo sapiens), … | inhibition, % at 7.35 µM | 0.4% of 360,000 active; in the data active = inhibition above about 5%, passing the limit was not always enough
* hit, by the source's call; x = not tested or not shown.

SMILES	UHRF1 binding	Arrestin-AP2 inh	B2AR ag	ABHD5-PLIN5 inh	MBD2 DNA inh	Rin1 Abl inh
O=C(C1CCN(S(=O)(=O)c2cnc[nH]2)CC1)N1CCc2ccccc2C1	29.6*	-7.0	-2.8	8.0	-2.4	-3.7
Cn1cc(C(=O)N/N=C/C=C/c2ccccc2)ccc1=O	0.4	8.5	4.4	1.8	-2.0	-1.3
C=CCN1C(=O)/C(=C/c2ccsc2)SC1=S	-0.7	6.6	43.7*	-0.9	-1.3	2.5
O=C(Cn1cc(COc2ccc(Br)cc2)nn1)c1ccc(O)cc1	9.1	5.2	7.0	-2.0	4.8	-3.4
CC1=C2NC(N)=[N+](Cc3ccc4c(c3)OCO4)CC2NOC1 (centres undefined)	1.8	x	x	x	0.5	x
O=C(C1=C(O)C(=O)N(CCOCCO)C1c1cccs1)c1cccs1 (centres undefined)	56.0*	4.3	1.0	0.5	5.6	-3.0
O=C(Nc1ccc2c(c1)oc1ccccc12)c1ccncc1	2.8	0.4	37.7	22.2*	4.8	-1.6
O=C/C=C/c1c(-c2ccccc2)cc2oc3ccccc3cc1-2	5.4	-6.0	64.2*	2.2	8.3	-2.5
Cc1ccccc1NC(=O)C1c2cccc[n+]2CC(=O)N1Cc1ccc2c(c1)OCO2 (centres undefined)	-2.5	-9.6	11.9	0.2	-7.3	0.5
CCCC/C=C1/[C@H](CC)N(C)C2=N[C@@H](c3ccccc3)CC(=O)N21	2.0	x	x	x	-0.4	x
COc1ccccc1C(=O)N1CCCC(c2nc(-c3cccs3)no2)C1 (centres undefined)	0.3	x	x	x	3.4	x
COc1cc(C(O)C(=O)O)ccc1O (centres undefined)	43.2*	7.4	1.7	2.0	-2.1	3.3
O=C(OCC(=O)N1CCCC1)c1ccccc1O	0.3	-6.9	-1.8	0.1	3.8	-2.3
Oc1ccccc1Oc1ncc(Br)c(Cl)n1	22.0*	32.3	-4.7	9.4	7.7	0.3
O=C1CC(c2ccco2)CC(O)=C1C=Nc1cc(Cl)ccc1Cl (centres undefined)	24.4*	3.8	0.9	4.2	0.3	-0.5
CCOc1ccccc1/C=C/c1onc(C)c1S(=O)(=O)N1CCC(C(=O)N(CC)CC)CC1	16.5	-12.0	-10.1	5.4	13.4*	-1.3
CCOC(=O)C(=O)N1CCC(Cc2ccccc2)CC1	2.8	-22.5	3.5	-2.1	2.5	4.8
COc1ccc(CCC(=O)N2CCN(S(=O)(=O)c3ccc(C)cc3)CC2)cc1	-1.0	-4.5	0.2	-13.6	3.7	-0.9
COCC1CCCCN1C(=O)c1cccc(OC2CCN(S(C)(=O)=O)CC2)c1 (centres undefined)	31.3*	7.0	-1.0	-0.5	2.5	-0.5
COc1ccc(Cl)cc1NC(=O)Cn1c(=O)n2nc(C)nc2c2ccccc21	70.0*	13.6	-4.0	4.4	3.0	0.8
CCOc1ccc(NS(=O)(=O)c2cc(C(=O)NCC3CCCO3)ccc2Cl)cc1 (centres undefined)	2.3	27.0	-8.6	2.1	5.3	2.1
CCn1c(SCC(=O)NN=Cc2c(C)nn(-c3ccccc3)c2C)nnc1-c1ccc(OC)c(OC)c1	0.9	x	x	x	-0.5	x
O=C(O)Cn1c2ccccc2c2ccccc21	2.6	2.3	-6.8	4.8	1.4	1.5
O=S(=O)(NCc1ccc(Cl)cc1)c1ccc(Br)cc1C1CC[C@@H](O)C1 (some centres undefined)	5.5	x	x	x	6.4	x
COC(=O)C1CN(Cc2cn(Cc3ccccc3)nn2)CCS(=O)(=O)N1Cc1ccc(OC)cc1 (centres undefined)	-1.2	x	x	x	1.9	x
CN(C)c1ccc(CNc2nc3cc(-c4ccc(F)cc4)sc3c(=O)n2C)cc1	-1.1	x	x	-1.7	0.3	0.3
